Assay results: PMC3064895 (Cancer Chemotherapy and Pharmacology, 2010)
Where “and” joins values, the source holds several entries; their conditions need not be identical. Identical values can stand only once.

Assays:
[1] = Supine blood pressure and heart rate; format: in vivo, patients with advanced cancer; settings: for Mean (SD) maximal change from baseline in supine HR / Mean (SD) maximal change from baseline in supine diastolic BP / Mean (SD) maximal change from baseline in supine systolic BP: over 12-h period; for Mean increase from baseline in diastolic BP, individual patient / Mean increase from baseline in systolic BP, individual patient: patient with confirmed PR
[2] = Left ventricular ejection fraction; format: in vivo, patients with advanced cancer; settings: for Mean (SD) change from baseline in LVEF(%): sorafenib 400 mg bid
[3] = Safety: adverse events by NCI-CTCAE v3.0; format: in vivo, patients with advanced cancer
In short: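 Patients with advanced cancer took the oral kinase inhibitor at 400 mg bid, continuously, in 28-day cycles. Safety, including laboratory tests, was checked at screening, at baseline and on day 1 of each cycle. Treatment-emergent AEs were graded by NCI-CTCAE v3.0 for incidence, severity, seriousness and drug relationship, and summarized descriptively for all patients with ≥1 dose.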

[4] = observational study by Schmidinger et al.; cited from earlier work
Efficacy: tumor response = format: in vivo, patients with advanced cancer
In short: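 Adults with advanced cancer took the oral multitargeted kinase inhibitor at 400 mg bid, continuously, in 28-day cycles until progression or intolerance. Tumors were measured at screening and every 2 cycles and assessed locally by RECIST. Patients with ≥1 dose were included; patients were evaluable if radiologically re-evaluated or if they stopped for death or progression before re-evaluation. Descriptive statistics were used, with Kaplan–Meier for PFS.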

[5] = Day 1 of cycle 2, listed as Sorafenib

CNC(=O)c1cc(Oc2ccc(NC(=O)Nc3ccc(Cl)c(C(F)(F)F)c3)cc2)ccn1 [sorafenib]
Mean (SD) maximal change from baseline in supine HR [1, 5]: 2.9 (8.2) bpm | Mean (SD) maximal change from baseline in supine diastolic BP [1, 5]: 19.8 (9.0) mm Hg | Mean (SD) maximal change from baseline in supine systolic BP [1, 5]: 27.7 (18.5) mm Hg | Mean (SD) maximal change from baseline in supine HR ([1]; Day 1 of cycle 5): 8.3 (±6.8) bpm | Mean (SD) maximal change from baseline in supine diastolic BP ([1]; Day 1 of cycle 5): 22.0 (11.2) mm Hg | Mean (SD) maximal change from baseline in supine systolic BP ([1]; Day 1 of cycle 5): 24.8 (14.4) mm Hg | Mean (SD) maximal change from baseline in supine HR ([1]; Day 1 of cycle 5, listed as Sorafenib): 8.3 (6.8) bpm | Mean increase from baseline in diastolic BP, individual patient ([1]; after 1 cycle): 31.0 mm Hg | Mean increase from baseline in systolic BP, individual patient ([1]; after 1 cycle): 44.5 mm Hg | Mean increase from baseline in diastolic BP, individual patient ([1]; after 4 cycles): 40.8 mm Hg | Mean increase from baseline in systolic BP, individual patient ([1]; after 4 cycles): 29.3 mm Hg | LVEF measurement, individual patient ([2]; RCC patient with diabetes (baseline 67%), Day 1 of cycle 3, MUGA scan): 42.2% | LVEF measurement, individual patient ([2]; RCC patient with diabetes (baseline 67%), repeat MUGA scan (+16 days)): 50% | Mean (SD) change from baseline in LVEF(%) ([2]; primary analysis population, Day 1 of cycle 3 (after 2 cycles)): −0.8 (±8.6) LVEF(%) and −0.8 LVEF(%) | Mean (SD) change from baseline in LVEF(%) ([2]; primary analysis population, Day 1 of cycle 3 (after 2 cycles), listed as Sorafenib): −0.8 (8.6) LVEF(%) | Mean (SD) change from baseline in LVEF(%) ([2]; primary analysis population, Day 1 of cycle 5 (after 4 cycles)): −1.2 (±7.8) LVEF(%) and −1.2 LVEF(%) | Mean (SD) change from baseline in LVEF(%) ([2]; primary analysis population, Day 1 of cycle 5 (after 4 cycles), listed as Sorafenib): −1.2 (7.8) LVEF(%) | Patients with decrease from baseline of ≥10 LVEF(%) ([2]; primary group, after 2 cycles): 12.9% and 13% | Patients with decrease from baseline of ≥10 LVEF(%) ([2]; primary group, after 4 cycles): 4% | Mean decline in LVEF(%) ([2]; primary patient group (n = 24), after 4 cycles): 1.2 LVEF(%) | Mean (SD) change from baseline in LVEF(%) ([2]; secondary analysis population, Day 1 of cycle 3 (after 2 cycles)): −1.0 (8.5) LVEF(%) | Mean (SD) change from baseline in LVEF(%) ([2]; secondary analysis population, Day 1 of cycle 5 (after 4 cycles)): −1.4 (9.4) LVEF(%) | Patients with decrease from baseline of ≥10 LVEF(%) ([2]; secondary group, after 2 cycles): 12.0% | Patients with decrease from baseline of ≥10 LVEF(%) ([2]; secondary group, after 4 cycles): 7.1% | Mean decline in LVEF(%) ([2]; secondary patient group (n = 14), after 4 cycles): 1.4 LVEF(%) | Mean decline in LVEF(%) ([2]; secondary patient group (n = 25), after 2 cycles): 1.0 LVEF(%) | Largest individual decrease in ejection fraction ([2]; single patient without clinical signs of CHF): −24.8 LVEF[%] | LVEF measurement, individual patient ([2]; thymic cancer patient (baseline 72%), repeat ECHO scan (+3 days)): 60–65% | Alopecia, drug-related, Grade ≥3 ([3]; N = 53): 0 (0) n (%) | Alopecia, drug-related, all grades ([3]; N = 53): 13 (25) n (%) | Dermal change, drug-related, Grade ≥3 ([3]; N = 53): 0 (0) n (%) | Dermal change, drug-related, all grades ([3]; N = 53): 6 (11) n (%) | Dermatology—other, drug-related, Grade ≥3 ([3]; N = 53): 1 (2) n (%) | Dermatology—other, drug-related, all grades ([3]; N = 53): 7 (13) n (%) | Diarrhea, drug-related, Grade ≥3 ([3]; N = 53): 1 (2) n (%) | Diarrhea, drug-related, all grades ([3]; N = 53): 15 (28) n (%) | Fatigue, drug-related, Grade ≥3 ([3]; N = 53): 1 (2) n (%) | Fatigue, drug-related, all grades ([3]; N = 53): 8 (15) n (%) | Hand-foot skin reaction, drug-related, Grade ≥3 ([3]; N = 53): 6 (11) n (%) | Hand-foot skin reaction, drug-related, all grades ([3]; N = 53): 16 (30) n (%) | Hypertension, drug-related, Grade ≥3 ([3]; N = 53): 1 (2) n (%) | Hypertension, drug-related, all grades ([3]; N = 53): 6 (11) n (%) | Mucositis, drug-related, Grade ≥3 ([3]; N = 53): 1 (2) n (%) | Mucositis, drug-related, all grades ([3]; N = 53): 8 (15) n (%) | Nausea, drug-related, Grade ≥3 ([3]; N = 53): 0 (0) n (%) | Nausea, drug-related, all grades ([3]; N = 53): 7 (13) n (%) | Pain, extremity—limb, drug-related, Grade ≥3 ([3]; N = 53): 0 (0) n (%) | Pain, extremity—limb, drug-related, all grades ([3]; N = 53): 12 (23) n (%) | Patients discontinued from the study because of AEs ([3]; N = 53): Seven | Patients with dose reductions ([3]; N = 53): 43.4% | Patients with dose reductions because of treatment-emergent AEs ([3]; N = 53): 32.1% | Patients with drug-related treatment-emergent serious AEs ([3]; N = 53): 4% | Patients with treatment interruptions ([3]; N = 53): 75.5% | Patients with treatment interruptions because of treatment-emergent AEs ([3]; N = 53): 43.4% | Rash/desquamation, drug-related, Grade ≥3 ([3]; N = 53): 3 (6) n (%) | Rash/desquamation, drug-related, all grades ([3]; N = 53): 20 (38) n (%) | Sensory neuropathy, drug-related, Grade ≥3 ([3]; N = 53): 0 (0) n (%) | Sensory neuropathy, drug-related, all grades ([3]; N = 53): 7 (13) n (%) | Any drug-related adverse event, Grade ≥3 ([3]; N = 53, sorafenib 400 mg bid): 16 n (%) and 16 (30) n (%) | Any drug-related adverse event, all grades ([3]; N = 53, sorafenib 400 mg bid): 43 n (%) and 43 (81) n (%) | Deaths during the study or within 30 days of the last dose ([3]; all secondary to disease progression, considered unrelated to study drug): Seven | Discontinuations because of drug-related AEs ([3]; of the patients discontinued because of AEs): 3 patients | Incidence of ≥10 LVEF(%) reduction [4]: 5% | PD as best response (Efficacy: tumor response; 48 patients evaluable for tumor response, RECIST): 27% | Patients alive (censored) at time of analysis (Efficacy: tumor response; ITT population (n = 53)): 87% | Patients who had died by the time of analysis (Efficacy: tumor response; ITT population (n = 53)): 13% | Median PFS (Efficacy: tumor response; ITT population (n = 53), 95% CI 2.8–6.4 months): 4.1 months | Median overall survival (Efficacy: tumor response; ITT population (n = 53), censored data): not estimable
